# Test results as given in publication PMC9421316 (Heliyon, 2022).
# Read-outs that look alike come from different tables or passages of the source. Ends that are not written are not given here.
# How the values were obtained:
# [1] = Degradation mode of histatins in pooled 1:10 diluted WSS, cationic PAGE; assay type: in vitro ADME, human; conditions: 100 μg/mL, 37 °C
# Outline: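 Unstimulated whole saliva from adolescents (n = 8/group: spastic CP with gingivitis, no CP/no gingivitis, no CP with gingivitis) was held on ice ≤3 h, spun at 1,500×g for 2 min then 14,000×g for 20 min at 4 °C, and the supernatant stored at -80 °C. Supernatant was diluted 1:10 in distilled water and pooled by group. Synthetic histatin 1 or 5 (final 100 μg/mL) was incubated at 37 °C for 0–48 h, with aliquots boiled 5 min. Samples were dried, desalted, and run on 20% cationic PAGE; band intensity was compared with time zero.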
# [2] = assay type: in vitro ADME, human; conditions: for % BD (mean ± S.D.): all groups and time points
# [3] = cited from earlier work
# [4] = diluted WSS from periodontally healthy individuals, HPLC, ref McDonald et al. 8, cited from earlier work
sequence,measurement,setting,value
DSHEKRHHGYRRKFHEKHHSHREFPFYGDYGSNYLYDN [histatin 1],time after which degradation fragments were observed on cationic PAGE,[1]; pooled G2 WSS diluted 1:10,8 h
same,time after which degradation fragments were observed on cationic PAGE,[1]; pooled G3 WSS diluted 1:10,8 h
same,"speed of degradation, G1 relative to G2 and G3","[2]; during a 48 h interval, 1:10 diluted WSS",1.78 times
same,"remaining at 48 h, 100 μg/mL","[2]; human, individual whole saliva supernatant (WSS) diluted 1:10",56%
same,"metabolised at 4 h, 100 μg/mL","[2]; human, whole saliva supernatant (WSS) diluted 1:10, reduction in band density, G2 and G3 (stated together), 1:10 diluted WSS, 37 °C, printed as after 4 h of incubation",~14%
same,% BD (mean ± S.D.),"[2]; saliva of female subjects, 1:10 diluted WSS",79.3 ± 23.6%
same,% BD (mean ± S.D.),"[2]; saliva of male subjects, 1:10 diluted WSS",77.6 ± 20.9%
same,histatin 1 degraded,[3]; 1.5 h of incubation with WSS,approximately 50%
same,time after which totally degraded,[3]; incubation with WSS,40 h
same,intact protein degraded,[4]; 0.5 h,28%
same,intact protein degraded,[4]; 2 h,83%
